Assay results as given in the RNAGym collection of RNA variant scans (doi:10.1002/anie.201605470).

B1: Osa-1-4 twister ribozyme (parent)
chain: CCGCCUAACACUGCCAAUGCCGGUCCCAAGCCCGGAUAAAAGUGGAGGGGGCGG

Variants of: B1
Assay: self-cleavage, relative activity (ratio to wild type); higher = more cleavage; co-transcriptional
Summary of the method: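 For each read, cleavage status was taken from whether upstream sequence was present. The reads came from an Oryza sativa twister ribozyme of 54 nucleotides, whose DNA template was synthesised with 97 % wild-type base and 1 % of each other base at the 48 positions downstream of the cleavage site. The template was transcribed in vitro at 37 °C for 2 h with co-transcriptional self-cleavage, and the RNA was reverse-transcribed using a template-switching oligonucleotide, PCR-amplified and deep-sequenced. Relative activity is the fraction cleaved normalised to wild type.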

| Variant | self-cleavage |
| --- | --- |
| C26G G34U | 0.08 |
| C26G G34A | 0.18 |
| C26G G34C | 0.08 |
| C26A C32U | 0.01 |
| C26A C32G | 0.03 |
| C26A C32A | 0.05 |
| C25U G53U | 0.11 |
| C25U G53C | 0.06 |
| C25U G53A | 0.25 |
| C25U C33A | 0.06 |
| C25U C33U | 0.31 |
| C25U C33G | 0.06 |
| C25A U12A | 0.06 |
| C25A U12C | 0.04 |
| C25A U12G | 0.06 |
| C25A G53U | 0.05 |
| C25A G53C | 0.03 |
| C26G G30C | 0.05 |
| C26G G30U | 0.03 |
| C26G G30A | 0.06 |
| C26A G34U | 0.04 |

| Variant | self-cleavage |
| --- | --- |
| C26A G34A | 0.05 |
| C26A G34C | 0.05 |
| C25U G34A | 0.85 |
| C25U G34C | 0.5 |
| C25U G34U | 0.77 |
| C26A G44C | 0.05 |
| C26A G44U | 0.05 |
| C26A G44A | 0.05 |
| C26A U37C | 0.07 |
| C26A U37G | 0.07 |
| C26A U37A | 0.05 |
| C25U G23C | 0.06 |
| C25U G23U | 0.05 |
| C25U G23A | 0.11 |
| C26G G23A | 0.08 |
| C26G G23U | 0.02 |
| C26G G23C | 0.04 |
| C26A | 0.06 |
| C26G | 0.09 |
| C26A G49C | 0.02 |
| C26A G49A | 0.02 |

| Variant | self-cleavage |
| --- | --- |
| C26A G49U | 0.02 |
| C25U U43A | 0.29 |
| C25U U43G | 0.17 |
| C25U U43C | 0.13 |
| C26A G23A | 0.04 |
| C26A G23C | 0.01 |
| C26A G23U | 0.02 |
| C25G G30A | 0.02 |
| C25G G30U | 0.02 |
| C25G G30C | 0.02 |
| C26G C9G | 0.09 |
| C26G C9U | 0.04 |
| C26G C9A | 0.02 |
| C26G G47C | 0.04 |
| C26G G47A | 0.05 |
| C26G G47U | 0.06 |
| C26G C27G | 0.11 |
| C26G C27A | 0.05 |
| C26G C27U | 0.07 |
| C25G G54A | 0.11 |
| C25G G54C | 0.07 |

| Variant | self-cleavage |
| --- | --- |
| C25G G54U | 0.25 |
| C26A G13C | 0.01 |
| C26A G13A | 0.02 |
| C26A G13U | 0.02 |
| C26G C32A | 0.03 |
| C26G C32U | 0.04 |
| C26G C32G | 0.09 |
| C26A G22C | 0.02 |
| C26A G22A | 0.07 |
| C26A G22U | 0.05 |
| C25U U12G | 0.17 |
| C25U U12A | 0.18 |
| C25U U12C | 0.09 |
| C26A G42C | 0.03 |
| C26A G42A | 0.04 |
| C26A G42U | 0.02 |
| C25G G45A | 0.03 |
| C25G G45C | 0.03 |
| C25G G45U | 0.02 |
| C26A G48A | 0.03 |
